Source: ChEMBL document CHEMBL1132963, “Structure-based design of potent, amidine-derived inhibitors of factor Xa: evaluation of selectivity, anticoagulant activity, and antithrombotic activity” (2000)

Key:
[1] = target: Vitamin K-dependent protein C (Homo sapiens) (UniProt P04070); experiment: Tested for inhibition of activated protein C
Method in brief: (§1)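 Apparent association constant from inhibition of chromogenic substrate hydrolysis read at 405 nm, using a single substrate concentration suited to each protease. Inhibitor dilutions done in triplicate at four to eight concentrations; Kass computed from free and bound enzyme at 20–80% inhibition. Mean of at least 3 separate experiments.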

[2] = target: Prothrombin (Homo sapiens) (UniProt P00734); experiment: Tested for inhibition of thrombin.; method in brief: as §1
[3] = target: Tissue-type plasminogen activator (Homo sapiens) (UniProt P00750); experiment: Tested for inhibition of Tissue type plasminogen activator; method in brief: as §1
[4] = target: Urokinase-type plasminogen activator (Homo sapiens) (UniProt P00749); experiment: Tested for inhibition of Urokinase-type plasminogen activator; method in brief: as §1
[5] = Compound required to double the time to clot formation in reconstituted human plasma, using activated partial thromboplastin time (APTT); format: functional
Method in brief: (§2)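 Reconstituted human plasma; clotting by activated partial thromboplastin time or prothrombin time. Value is the inhibitor concentration that doubles clotting time.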

Homo sapiens = organism: Homo sapiens; experiment: Compound required to double the time to clot formation in reconstituted human plasma, using the prothromboplastin time (PT); format: functional; method in brief: as §2
Trypsin II (Bos taurus) = target: T1, Trypsin II (Bos taurus) (UniProt Q29463); experiment: Tested for inhibition of trypsin; method in brief: as §1
T1 sequence (whole entry): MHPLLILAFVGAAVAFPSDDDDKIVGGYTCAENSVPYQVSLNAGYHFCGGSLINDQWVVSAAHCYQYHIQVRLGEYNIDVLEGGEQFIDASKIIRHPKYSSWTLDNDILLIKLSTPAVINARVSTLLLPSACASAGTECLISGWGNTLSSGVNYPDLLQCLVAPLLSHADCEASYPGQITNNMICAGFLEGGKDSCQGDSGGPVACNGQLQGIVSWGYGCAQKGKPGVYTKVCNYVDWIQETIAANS

[6] = Selectivity as the ratio of Kass value towards fXa to that of UK.
Method in brief: (§3)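 Ratio of fXa Kass to Kass for the second protease. Each Kass is an apparent association constant from chromogenic substrate hydrolysis kinetics at 405 nm, run at one substrate concentration per protease, in triplicate at four to eight inhibitor concentrations. Each value is the mean of at least 3 separate experiments.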

[7] = target: Coagulation factor X (Homo sapiens) (UniProt P00742); experiment: Selectivity as the ratio of Kass value towards fXa to that of aPC.; method in brief: as §3
[8] = Selectivity as the ratio of Kass value towards fXa to that of tissue plasminogen activator.; method in brief: as §3
[9] = target: Thrombin and coagulation factor X (Homo sapiens) (UniProt P00734+P00742); experiment: Selectivity as the ratio of Kass value towards fXa to that of thrombin.; format: protein assay; method in brief: as §3
[10] = Selectivity as the ratio of Kass value towards fXa to that of trypsin.; method in brief: as §3
[11] = target: Plasminogen (Homo sapiens) (UniProt P00747); experiment: Tested for inhibition of plasmin
[12] = system: Plasminogen and coagulation factor X (Homo sapiens); experiment: Selectivity as the ratio of Kass value towards fXa to that of plasmin.
[13] = target: Coagulation factor X (Homo sapiens) (UniProt P00742); experiment: Apparent association constant against human Coagulation factor X.
Method in brief: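 Human fXa at 3.2 nM final in Tris/NaCl buffer pH 7.4 with HSA; inhibitor added from MeOH in triplicate at four to eight concentrations, then chromogenic substrate (0.3 mM stock) to start hydrolysis, read at 405 nm. Free and bound enzyme taken from on-plate standard curves; apparent Kass = [Eb]/[Ef][Io − Ib] from concentrations giving 20–80% inhibition. At least 3 separate experiments averaged.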

Plasminogen (Homo sapiens), sequence (P00747 whole entry, looked up): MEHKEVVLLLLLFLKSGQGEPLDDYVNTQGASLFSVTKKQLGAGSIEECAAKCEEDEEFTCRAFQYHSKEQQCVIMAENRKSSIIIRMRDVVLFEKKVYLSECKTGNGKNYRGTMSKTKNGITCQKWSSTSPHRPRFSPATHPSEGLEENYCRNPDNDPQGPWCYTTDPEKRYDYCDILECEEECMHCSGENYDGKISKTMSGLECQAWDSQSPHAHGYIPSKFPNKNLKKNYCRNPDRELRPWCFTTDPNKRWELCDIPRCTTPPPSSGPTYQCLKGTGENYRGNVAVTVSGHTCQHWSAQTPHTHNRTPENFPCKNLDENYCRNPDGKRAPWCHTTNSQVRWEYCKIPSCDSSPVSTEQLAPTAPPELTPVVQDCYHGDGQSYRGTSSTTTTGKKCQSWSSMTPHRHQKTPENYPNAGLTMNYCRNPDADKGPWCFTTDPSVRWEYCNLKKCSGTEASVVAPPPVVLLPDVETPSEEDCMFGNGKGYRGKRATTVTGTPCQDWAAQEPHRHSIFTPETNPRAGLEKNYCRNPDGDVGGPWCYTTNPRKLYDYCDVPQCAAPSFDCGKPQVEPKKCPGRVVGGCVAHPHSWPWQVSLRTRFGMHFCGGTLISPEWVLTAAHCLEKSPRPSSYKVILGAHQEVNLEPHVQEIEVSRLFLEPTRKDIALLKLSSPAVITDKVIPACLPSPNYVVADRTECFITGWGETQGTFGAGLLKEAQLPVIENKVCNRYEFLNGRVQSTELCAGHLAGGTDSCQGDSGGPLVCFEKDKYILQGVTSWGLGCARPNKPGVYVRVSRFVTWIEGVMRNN
Coagulation factor X (Homo sapiens), sequence (P00742 41-179 limits assumed): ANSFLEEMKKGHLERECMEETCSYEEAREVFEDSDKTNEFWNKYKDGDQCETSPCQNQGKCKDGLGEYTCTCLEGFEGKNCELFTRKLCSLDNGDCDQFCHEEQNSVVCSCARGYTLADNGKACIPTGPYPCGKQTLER
Coagulation factor X (Homo sapiens), sequence (P00742 235-488 limits assumed): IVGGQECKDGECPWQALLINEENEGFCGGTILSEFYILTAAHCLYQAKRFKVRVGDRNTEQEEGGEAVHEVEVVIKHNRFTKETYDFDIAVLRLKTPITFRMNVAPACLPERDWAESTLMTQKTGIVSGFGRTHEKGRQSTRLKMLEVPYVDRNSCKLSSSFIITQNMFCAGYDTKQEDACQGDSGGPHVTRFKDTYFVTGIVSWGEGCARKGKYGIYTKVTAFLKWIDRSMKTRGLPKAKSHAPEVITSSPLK
Vitamin K-dependent protein C (Homo sapiens), sequence (P04070 43-197 limits assumed): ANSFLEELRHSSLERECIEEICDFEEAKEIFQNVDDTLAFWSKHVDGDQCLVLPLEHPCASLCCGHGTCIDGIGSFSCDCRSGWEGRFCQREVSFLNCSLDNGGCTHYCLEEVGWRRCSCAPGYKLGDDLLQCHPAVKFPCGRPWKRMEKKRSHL
Vitamin K-dependent protein C (Homo sapiens), sequence (P04070 212-461 limits assumed): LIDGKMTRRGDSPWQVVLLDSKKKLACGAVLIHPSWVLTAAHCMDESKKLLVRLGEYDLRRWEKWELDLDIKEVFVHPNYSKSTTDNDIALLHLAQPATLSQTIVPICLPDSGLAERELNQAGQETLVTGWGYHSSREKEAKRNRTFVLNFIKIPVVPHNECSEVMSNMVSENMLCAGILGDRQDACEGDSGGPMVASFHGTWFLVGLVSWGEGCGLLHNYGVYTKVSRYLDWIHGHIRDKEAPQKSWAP
Tissue-type plasminogen activator (Homo sapiens), sequence (P00750 36-562 limits assumed): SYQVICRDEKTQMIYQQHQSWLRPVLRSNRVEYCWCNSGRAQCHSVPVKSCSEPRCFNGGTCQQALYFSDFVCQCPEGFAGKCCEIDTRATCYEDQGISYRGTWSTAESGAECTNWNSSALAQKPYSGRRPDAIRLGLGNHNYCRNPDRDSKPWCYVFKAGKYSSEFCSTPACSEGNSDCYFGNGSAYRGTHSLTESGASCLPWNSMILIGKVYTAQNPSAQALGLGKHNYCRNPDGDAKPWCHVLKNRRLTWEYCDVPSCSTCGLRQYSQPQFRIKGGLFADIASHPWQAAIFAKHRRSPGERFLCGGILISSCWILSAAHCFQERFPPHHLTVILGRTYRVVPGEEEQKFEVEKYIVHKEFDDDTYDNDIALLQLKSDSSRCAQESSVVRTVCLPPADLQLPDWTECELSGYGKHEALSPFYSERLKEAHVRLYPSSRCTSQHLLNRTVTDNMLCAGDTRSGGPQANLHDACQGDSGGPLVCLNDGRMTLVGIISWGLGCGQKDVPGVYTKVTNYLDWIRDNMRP
Thrombin and coagulation factor X (Homo sapiens), sequence (P00742 whole entry, looked up, other chains not shown): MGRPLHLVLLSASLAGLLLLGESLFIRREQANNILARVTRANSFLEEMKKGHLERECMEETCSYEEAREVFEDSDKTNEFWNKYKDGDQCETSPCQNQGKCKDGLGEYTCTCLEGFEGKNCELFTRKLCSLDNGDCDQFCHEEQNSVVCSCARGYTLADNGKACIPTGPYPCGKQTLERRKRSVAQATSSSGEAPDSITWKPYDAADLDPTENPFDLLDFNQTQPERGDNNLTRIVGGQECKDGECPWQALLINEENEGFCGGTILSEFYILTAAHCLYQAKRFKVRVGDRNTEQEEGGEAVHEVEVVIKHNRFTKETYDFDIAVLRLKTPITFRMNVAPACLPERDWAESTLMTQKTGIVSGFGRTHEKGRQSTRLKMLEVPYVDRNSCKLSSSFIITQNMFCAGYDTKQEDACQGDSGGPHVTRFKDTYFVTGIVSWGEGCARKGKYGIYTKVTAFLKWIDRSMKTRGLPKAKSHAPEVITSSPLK

What does the source list for `CC(C)(C)c1ccc(C(=O)Nc2cc(C(=O)O)ccc2NC(=O)c2cccc(C(=N)N)c2)cc1`?
K ass [1]: 13000 l M-1; K ass [2]: 650000 l M-1; K ass [3]: 4000 l M-1; K ass [4]: 1000 l M-1; Activity [5]: 0.72 µM; Activity (Homo sapiens): 0.83 µM; K ass (Trypsin II (Bos taurus)): 1.2e+07 l M-1; Ratio [6]: 470000; Ratio [7]: 36000; Ratio [8]: 120000; Ratio [9]: 720; Ratio [10]: 390; K ass [11]: 73000 l M-1; Ratio [12]: 6400

Which K ass [13] does the source give for `CC(C)(C)c1ccc(C(=O)Nc2ccccc2NC(=O)C2CCCN(C(=N)N)C2)cc1` (stereo not drawn) here?
Its K ass is 1.2e+07 l M-1.

Which K ass [13] does the source give for `COc1ccc(NC(=O)c2ccccc2NC(=O)c2cccc(C(=N)N)c2)cc1` here?
Its K ass is 1.7e+06 l M-1.

With `COc1ccc(C(=O)Nc2ccccc2NC(=O)c2ccc(C(=N)N)cc2)cc1` as the compound, how does the K ass [13] read?
The K ass was 5.7e+06 l M-1.

Which K ass [1] does the source give for `COc1ccc(C(=O)Nc2ccccc2NC(=O)c2cccc(C(=N)N)c2)cc1` here?
Its K ass is 15000 l M-1.

What about the K ass [13] of the same compound?
Its K ass is 1.4e+07 l M-1.

What about the K ass [2] of the same compound?
Its K ass is 270000 l M-1.

What about the K ass [3] of the same compound?
The K ass was 20000 l M-1.

What about the K ass [4] of the same compound?
Its K ass is 1000 l M-1.

What about the Activity [5] of the same compound?
Its Activity is 2 µM.

And the Activity (Homo sapiens)?
Its Activity is 1.5 µM.

And the K ass (Trypsin II (Bos taurus))?
Its K ass is 600000 l M-1.

And the Ratio [6]?
The Ratio was 15000.

What about the Ratio [7] of the same compound?
The Ratio was 1000.

And the Ratio [8]?
The Ratio was 750.

And the Ratio [9]?
Its Ratio is 56.

What about the Ratio [10] of the same compound?
Its Ratio is 25.

And the K ass [11]?
The K ass was 20000 l M-1.

And the Ratio [12]?
Its Ratio is 750.

Which K ass [13] does the source give for `COc1ccc(C(=O)Nc2ccccc2NC(=O)C2CCCN(C(=N)N)C2)cc1` (stereo not drawn) here?
The K ass was 1e+06 l M-1.

Which K ass [1] does the source give for `CC(C)(C)c1ccc(C(=O)Nc2ccccc2NC(=O)c2cccc(C(=N)N)c2)cc1` here?
The K ass was 2000 l M-1.

And the K ass [13]?
Its K ass is 2.5e+08 l M-1.

And the K ass [2]?
Its K ass is 3e+06 l M-1.

What about the K ass [3] of the same compound?
The K ass was 11000 l M-1.

What about the Activity [5] of the same compound?
Its Activity is 0.67 µM.

And the Activity (Homo sapiens)?
Its Activity is 0.96 µM.

And the K ass (Trypsin II (Bos taurus))?
Its K ass is 340000 l M-1.

And the Ratio [6]?
The Ratio was greater than 250000.

What about the Ratio [7] of the same compound?
The Ratio was 13000.

What about the Ratio [8] of the same compound?
Its Ratio is 23000.

What about the Ratio [9] of the same compound?
The Ratio was 83.

What about the Ratio [10] of the same compound?
Its Ratio is 740.

What about the K ass [11] of the same compound?
The K ass was 6000 l M-1.

What about the Ratio [12] of the same compound?
The Ratio was 42000.

With `CCOC(=O)COc1ccc(NC(=O)c2cccc(C(=N)N)c2)c(NC(=O)c2ccc(C(C)C)cc2)c1` as the compound, how does the K ass [13] read?
The K ass was 1.6e+08 l M-1.

Which K ass [1] does the source give for `CC(C)c1ccc(C(=O)Nc2cc(OCC(=O)O)ccc2NC(=O)c2cccc(C(=N)N)c2)cc1` here?
Its K ass is 14000 l M-1.

And the K ass [13]?
Its K ass is 3.4e+08 l M-1.

And the K ass [2]?
The K ass was 800000 l M-1.

And the K ass [3]?
Its K ass is 7000 l M-1.

What about the K ass [4] of the same compound?
Its K ass is 1000 l M-1.

What about the K ass (Trypsin II (Bos taurus)) of the same compound?
Its K ass is 2.5e+06 l M-1.

And the Ratio [6]?
The Ratio was 340000.

What about the Ratio [7] of the same compound?
The Ratio was 24000.

And the Ratio [8]?
Its Ratio is 49000.

What about the Ratio [9] of the same compound?
Its Ratio is 430.

What about the Ratio [10] of the same compound?
The Ratio was 140.

And the K ass [11]?
Its K ass is 39000 l M-1.

And the Ratio [12]?
Its Ratio is 8700.

For `CC(C)c1ccc(C(=O)Nc2ccccc2NC(=O)c2cccc(C(=N)N)c2)cc1`, which K ass [13] is on record?
Its K ass is 1.8e+08 l M-1.

For `CC(C)(C)c1ccc(C(=O)Nc2ccsc2C(=O)Nc2cccc(C(=N)N)c2)cc1`, which K ass [13] is on record?
Its K ass is 1.2e+07 l M-1.

For `CC(C)c1ccc(C(=O)Nc2cc(O)ccc2NC(=O)c2cccc(C(=N)N)c2)cc1`, which K ass [13] is on record?
The K ass was 2.3e+08 l M-1.

Which K ass [13] does the source give for `CCOc1ccc(C(=O)Nc2ccccc2NC(=O)c2cccc(C(=N)N)c2)cc1` here?
Its K ass is 2.9e+07 l M-1.

For `CC(C)(C)c1ccc(C(=O)Nc2ccccc2C(=O)Nc2cccc(C(=N)N)c2)cc1`, which K ass [13] is on record?
Its K ass is 3.5e+06 l M-1.

With `CC(C)(C)c1ccc(C(=O)Nc2ccc(C(=O)O)cc2NC(=O)c2cccc(C(=N)N)c2)cc1` as the compound, how does the K ass [13] read?
Its K ass is 5.4e+07 l M-1.

For `COc1ccc(C(=O)Nc2ccc(C(=N)N)cc2NC(=O)c2ccc(OC)cc2)cc1`, which K ass [13] is on record?
Its K ass is 270000 l M-1.
